ChEMBL document CHEMBL3217694, “Diaryl- and triaryl-pyrrole derivatives: inhibitors of the MDM2-p53 and MDMX-p53 protein-protein interactions†Electronic supplementary information (ESI) available: Experimental details for compound synthesis, analytical data for all compounds and intermediates. Details for the biological …” (Medchemcomm, 2013)
Active and inactive are the calls of the source. The calls are words filed in the database; no cut-off is given here.

How the values were obtained:
[1] = biological target: E3 ubiquitin-protein ligase Mdm2 (Homo sapiens, UniProt Q00987); assay: Inhibition of MDM2-p53 interaction (unknown origin) by ELISA
Procedure, shortened: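 MDM2–p53 ELISA protein–protein binding assay; IC50 values were determined in follow-up concentration–response testing.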

[2] = biological target: T1, E3 ubiquitin-protein ligase Mdm2/Cellular tumor antigen p53/Protein Mdm4 (Homo sapiens) (UniProt P04637+Q00987+O15151); assay: Inhibition of MDM2/MDMX-p53 interaction in human A2780 CP70 cells expressing p53 mutant gene assessed as induction of p53 protein expression at 0.2 to 5 uM after 4 hrs by western blot analysis; assay type: cell-based
Procedure, shortened: (§1)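 Cell lines with defined MDM2 and p53 status were exposed to increasing compound concentrations for 4 h. p53 pathway activation (p53 and the p53-dependent proteins) was then detected by Western blotting of cell extracts.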

[3] = biological target: T1, E3 ubiquitin-protein ligase Mdm2/Cellular tumor antigen p53/Protein Mdm4 (Homo sapiens); assay: Inhibition of MDM2/MDMX-p53 interaction in human A2780 cells expressing wild-type p53 assessed as induction of p53 protein expression at 0.2 to 5 uM after 4 hrs by western blot analysis; assay type: cell-based; procedure, shortened: as §1
[4] = biological target: T1, E3 ubiquitin-protein ligase Mdm2/Cellular tumor antigen p53/Protein Mdm4 (Homo sapiens); assay: Inhibition of MDM2/MDMX-p53 interaction in human A2780 CP70 cells expressing p53 mutant gene assessed as induction of p21 protein expression at 0.2 to 5 uM after 4 hrs by western blot analysis; assay type: cell-based; procedure, shortened: as §1
[5] = biological target: T1, E3 ubiquitin-protein ligase Mdm2/Cellular tumor antigen p53/Protein Mdm4 (Homo sapiens); assay: Inhibition of MDM2/MDMX-p53 interaction in human SJSA-1 cells expressing amplified MDM2 and wild-type p53 assessed as induction of MDM2 protein expression at 5 uM after 4 hrs by western blot analysis; assay type: cell-based; procedure, shortened: as §1
[6] = biological target: T1, E3 ubiquitin-protein ligase Mdm2/Cellular tumor antigen p53/Protein Mdm4 (Homo sapiens); assay: Inhibition of MDM2/MDMX-p53 interaction in human A2780 cells expressing wild-type p53 assessed as induction of p21 protein expression at 0.2 to 5 uM after 4 hrs by western blot analysis; assay type: cell-based; procedure, shortened: as §1
[7] = biological target: T1, E3 ubiquitin-protein ligase Mdm2/Cellular tumor antigen p53/Protein Mdm4 (Homo sapiens); assay: Inhibition of MDM2/MDMX-p53 interaction in human SJSA-1 cells expressing amplified MDM2 and wild-type p53 assessed as induction of p53 protein expression at 5 uM after 4 hrs by western blot analysis; assay type: cell-based; procedure, shortened: as §1
[8] = biological target: T1, E3 ubiquitin-protein ligase Mdm2/Cellular tumor antigen p53/Protein Mdm4 (Homo sapiens); assay: Inhibition of MDM2/MDMX-p53 interaction in human A2780 cells expressing wild-type p53 assessed as induction of MDM2 protein expression at 0.2 to 5 uM after 4 hrs by western blot analysis; assay type: cell-based; procedure, shortened: as §1
[9] = biological target: T1, E3 ubiquitin-protein ligase Mdm2/Cellular tumor antigen p53/Protein Mdm4 (Homo sapiens); assay: Inhibition of MDM2/MDMX-p53 interaction in human A2780 CP70 cells expressing p53 mutant gene assessed as induction of MDM2 protein expression at 0.2 to 5 uM after 4 hrs by western blot analysis; assay type: cell-based; procedure, shortened: as §1
[10] = biological target: T1, E3 ubiquitin-protein ligase Mdm2/Cellular tumor antigen p53/Protein Mdm4 (Homo sapiens); assay: Inhibition of MDM2/MDMX-p53 interaction in human SJSA-1 cells expressing amplified MDM2 and wild-type p53 assessed as induction of p21 protein expression at 5 uM after 4 hrs by western blot analysis; assay type: cell-based; procedure, shortened: as §1

T1 sequence (O15151 whole entry, looked up): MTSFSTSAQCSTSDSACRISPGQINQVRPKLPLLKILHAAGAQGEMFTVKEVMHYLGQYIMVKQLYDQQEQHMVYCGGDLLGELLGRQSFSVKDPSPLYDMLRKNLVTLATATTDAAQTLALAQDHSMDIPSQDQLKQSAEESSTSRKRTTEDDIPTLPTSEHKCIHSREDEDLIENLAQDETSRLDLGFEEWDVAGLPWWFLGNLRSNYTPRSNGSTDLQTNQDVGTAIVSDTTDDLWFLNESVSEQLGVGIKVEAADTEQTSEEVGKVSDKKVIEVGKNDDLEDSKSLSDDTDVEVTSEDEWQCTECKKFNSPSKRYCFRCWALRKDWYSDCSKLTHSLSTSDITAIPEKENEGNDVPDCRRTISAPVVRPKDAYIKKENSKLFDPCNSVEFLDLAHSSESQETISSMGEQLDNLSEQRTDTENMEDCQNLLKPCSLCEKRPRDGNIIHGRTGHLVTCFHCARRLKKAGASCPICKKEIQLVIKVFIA
T1 sequence (P04637 whole entry, looked up): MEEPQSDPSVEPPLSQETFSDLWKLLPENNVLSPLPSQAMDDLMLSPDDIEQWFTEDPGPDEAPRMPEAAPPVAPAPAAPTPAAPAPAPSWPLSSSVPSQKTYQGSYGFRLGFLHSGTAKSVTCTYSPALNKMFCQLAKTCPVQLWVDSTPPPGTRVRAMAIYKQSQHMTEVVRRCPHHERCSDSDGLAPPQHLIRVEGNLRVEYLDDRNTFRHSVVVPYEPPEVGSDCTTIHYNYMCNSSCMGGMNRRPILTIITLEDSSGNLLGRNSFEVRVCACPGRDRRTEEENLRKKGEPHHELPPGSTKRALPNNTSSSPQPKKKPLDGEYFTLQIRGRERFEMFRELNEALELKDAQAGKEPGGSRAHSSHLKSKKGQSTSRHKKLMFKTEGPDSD
T1 sequence (Q00987 whole entry, looked up): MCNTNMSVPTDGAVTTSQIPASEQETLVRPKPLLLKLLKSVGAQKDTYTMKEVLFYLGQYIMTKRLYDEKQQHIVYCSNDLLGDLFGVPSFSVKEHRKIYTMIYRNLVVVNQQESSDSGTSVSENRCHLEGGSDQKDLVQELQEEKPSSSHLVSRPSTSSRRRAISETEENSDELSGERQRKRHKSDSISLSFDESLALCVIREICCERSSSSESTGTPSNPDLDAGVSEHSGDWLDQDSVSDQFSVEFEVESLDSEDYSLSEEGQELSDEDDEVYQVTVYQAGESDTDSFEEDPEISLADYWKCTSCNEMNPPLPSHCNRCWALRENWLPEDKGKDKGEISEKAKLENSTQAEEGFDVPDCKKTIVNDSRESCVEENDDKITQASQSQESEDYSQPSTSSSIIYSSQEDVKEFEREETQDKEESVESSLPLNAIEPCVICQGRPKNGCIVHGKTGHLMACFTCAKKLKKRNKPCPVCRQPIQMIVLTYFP

SMILES | inhibition [1] | further results
CCOC(=O)c1ccc(-n2c(-c3ccccc3)cc(C=C3C(=O)NC(=S)NC3=O)c2-c2ccccc2)cc1 | Dose-dependent effect | –
CCN1C(=O)C(=Cc2cc(-c3ccccc3)n(-c3ccc(Cl)cc3)c2-c2ccccc2)C(=O)N(CC)C1=S | Dose-dependent effect | –
Cc1cc(/C=C2\C(=O)NC(=S)N(c3ccccc3)C2=O)c(C)n1-c1ccc(Cl)cc1 | Dose-dependent effect | –
COc1ccc(-n2c(-c3ccccc3)cc(C=C3C(=O)NC(=O)NC3=O)c2-c2ccccc2)cc1 | Dose-dependent effect | –
Cc1ccc(-n2c(C)cc(/C=C3\C(=O)NC(=S)N(c4ccccc4)C3=O)c2C)cc1 | Dose-dependent effect | –
Cc1ccc(-n2c(C)cc(C=C3C(=O)NC(=S)NC3=O)c2C)cc1 | Dose-dependent effect | –
O=C1NC(=O)C(=Cc2cc(-c3ccccc3)n(-c3ccc(Br)cc3)c2-c2ccccc2)C(=O)N1 | Dose-dependent effect | –
O=C1NC(=S)N(c2ccccc2)C(=O)/C1=C/c1cc(-c2ccccc2)n(-c2ccc(Cl)cc2)c1-c1ccccc1 | Dose-dependent effect | inhibition [2]: inactive; inhibition [3]: inactive; inhibition [4]: inactive; inhibition [5]: Active; inhibition [6]: Active; inhibition [7]: Active; inhibition [8]: Active; inhibition [9]: inactive; inhibition [10]: Active
O=C(NCCO)C(=Cc1cc(-c2ccccc2)n(-c2ccc(Cl)cc2)c1-c1ccccc1)C(=O)NCCO | Dose-dependent effect | –
CC(C)(C)c1cc(C=C2C(=O)NC(=S)NC2=O)c(-c2ccccc2)n1-c1ccc(Cl)cc1 | Dose-dependent effect | –
O=C1NC(=S)NC(=O)C1=Cc1cc(-c2ccccc2)n(-c2ccc([N+](=O)[O-])cc2)c1-c1ccccc1 | Dose-dependent effect | –
Cc1cc(C=C2C(=O)NC(=S)NC2=O)c(C)n1-c1sc2c(c1C#N)CCCC2 | – | inhibition [2]: inactive; inhibition [3]: inactive; inhibition [4]: inactive; inhibition [5]: Active; inhibition [6]: inactive; inhibition [7]: Active; inhibition [8]: inactive; inhibition [9]: inactive; inhibition [10]: Active
OCC(=Cc1cc(-c2ccccc2)n(-c2ccc(Cl)cc2)c1-c1ccccc1)CO | Dose-dependent effect | –
CNC(=O)C(=Cc1cc(-c2ccccc2)n(-c2ccc(Cl)cc2)c1-c1ccccc1)C(=O)NC | Dose-dependent effect | –
O=C1NC(=S)NC(=O)C1=Cc1cc(C2CC2)n(-c2ccc(Cl)cc2)c1-c1ccccc1 | Dose-dependent effect | –
CN1C(=O)C(=Cc2cc(-c3ccccc3)n(-c3ccc(Cl)cc3)c2-c2ccccc2)C(=O)N(C)C1=S | – | IC50 [1]: ND(Insoluble)
O=C1NC(=S)N(c2cccc(Cl)c2)C(=O)/C1=C/c1cc(-c2ccccc2)n(-c2ccc(Cl)cc2)c1-c1ccccc1 | Dose-dependent effect | –
O=C1NC(=S)NC(=O)C1=Cc1cc(-c2ccccc2)n(-c2ccc(Br)cc2)c1C1CC1 | Dose-dependent effect | –
NC(=O)C(=Cc1cc(-c2ccccc2)n(-c2ccc(Cl)cc2)c1-c1ccccc1)C(N)=O | Dose-dependent effect | –

SMILES | inhibition [1] | further results
O=C1NC(=S)NC(=O)C1=Cc1cc(-c2ccccc2)n(-c2ccc(Cl)cc2)c1C1CC1 | Dose-dependent effect | –
O=C(O)/C=C/c1cc(-c2ccccc2)n(-c2ccc(Cl)cc2)c1-c1ccccc1 | Dose-dependent effect | –
O=C1NC(=S)NC(=O)C1=Cc1cc(C2CC2)n(-c2ccc(Br)cc2)c1-c1ccccc1 | Dose-dependent effect | –
Cc1cc(C=C2C(=O)NC(=S)NC2=O)c(C)n1-c1ccc(Cl)cc1 | Dose-dependent effect | –
Cc1ccc(N2C(=O)/C(=C\c3cc(-c4ccccc4)n(-c4ccc(Cl)cc4)c3-c3ccccc3)C(=O)N(c3ccccc3)C2=S)cc1C | Dose-dependent effect | –
CC1(C)OC(=O)C(=Cc2cc(-c3ccccc3)n(-c3ccc(Br)cc3)c2-c2ccccc2)C(=O)O1 | Dose-dependent effect | –
O=C1NC(=O)C(=Cc2cc(-c3ccccc3)n(-c3ccc(Cl)cc3)c2-c2ccccc2)C(=O)N1 | Dose-dependent effect | –
O=C1NC(=O)C(=Cc2cc(-c3ccccc3)n(-c3ccc([N+](=O)[O-])cc3)c2-c2ccccc2)C(=O)N1 | Dose-dependent effect | –
CCN1C(=O)C(=Cc2cc(-c3ccccc3)n(-c3ccc(Br)cc3)c2-c2ccccc2)C(=O)N(CC)C1=S | Dose-dependent effect | –
Cc1cc(C=C2C(=O)N(c3ccccc3)C(=S)N(c3ccccc3)C2=O)c(C)n1-c1ccc(Br)cc1 | Dose-dependent effect | –
N#Cc1ccc(-n2c(-c3ccccc3)cc(C=C3C(=O)NC(=O)NC3=O)c2-c2ccccc2)cc1 | Dose-dependent effect | –
COC(=O)C(=Cc1cc(-c2ccccc2)n(-c2ccc(Cl)cc2)c1-c1ccccc1)C(=O)OC | Dose-dependent effect | –
N#Cc1ccc(-n2c(-c3ccccc3)cc(C=C3C(=O)NC(=S)NC3=O)c2-c2ccccc2)cc1 | Dose-dependent effect | –
CC(C)(C)c1ccc(-n2c(-c3ccccc3)cc(C=C3C(=O)NC(=O)NC3=O)c2-c2ccccc2)cc1 | Dose-dependent effect | –
CC1(C)OC(=O)C(Cc2cc(-c3ccccc3)n(-c3ccc(Br)cc3)c2-c2ccccc2)C(=O)O1 | Dose-dependent effect | –
CCN1C(=O)C(=Cc2cc(-c3ccccc3)n(-c3ccc(Br)cc3)c2-c2ccccc2)C(=O)N(CC)C1=O | Dose-dependent effect | –
O=C1NC(=S)NC(=O)C1=Cc1cc(-c2ccccc2)n(-c2ccc(Cl)cc2)c1-c1ccccc1 | Dose-dependent effect | inhibition [2]: inactive; inhibition [3]: inactive; inhibition [4]: inactive; inhibition [5]: Active; inhibition [6]: Active; inhibition [7]: Active; inhibition [8]: Active; inhibition [9]: inactive; inhibition [10]: Active
CC(C)(C)c1cc(C=C2C(=O)NC(=S)NC2=O)c(-c2ccccc2)n1-c1ccc(Br)cc1 | Dose-dependent effect | –
